The values below come from ChEMBL document CHEMBL3632502, “Bivalent ligands incorporating curcumin and diosgenin as multifunctional compounds against Alzheimer's disease” (Bioorg Med Chem, 2015).

By EC50 is commonly meant the concentration giving half of the maximal effect. High values mean a need for much substance, low ones an effect from little substance.

Activity calls are given as the source filed them. No cut-off for these calls is given here.

The subject of series [1] is MC65. Nature of the series: (§1) Neuroprotective activity against tetracycline deficiency-mediated cell viability loss in human MC65 cells at 1 uM after 72 hrs by MTT assay relative to control. Type of series: functional. In a few lines:
(§2)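 MC65 cells washed twice in PBS, seeded in Opti-MEM at 4×10^4 cells/well, treated at 37 °C under +TC or −TC for 72 h. MTT (5 mg/mL in PBS) added for 4 h, formazan dissolved in DMSO, A570 read. Viability expressed as percent of +TC control; EC50 from concentration series, SEM.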

The nature of series [2]: as §1. Type of series: functional. The procedure, abridged:
as §2

A short description of series [3]: Neuroprotective activity against tetracycline deficiency-mediated cell viability loss in human MC65 cells after 72 hrs by MTT assay. Type of series: functional, cell-based. The settings on record: MC65, 72 h. The procedure, abridged:
as §2

The test system of series [4] is MC65. As to the kind of experiment: Antioxidant activity in human MC65 cells assessed as decrease in tetracycline deficiency-mediated reactive oxygen species formation at 0.1 uM after 48 hrs by DCFH-DA probe-based flow cytometric analysis. It is filed as functional, cell-based. In a few lines:
(§3)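 MC65 cells washed in PBS, resuspended in Opti-MEM, seeded at 2×10^6 cells/well, treated at 37 °C with or without TC (1 μg/mL in culture medium) for 48 h. Harvested cells washed in cold PBS, loaded with 25 μM DCFH-DA in PBS for 1 h in the dark, and analysed by flow cytometry. Fluorescence expressed as percent of control.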
On the technique in general: A flow cytometer gives signals particle by particle.

The nature of series [5]: Metal chelating activity assessed as compound-Fe2+ complex formation at 50 uM after 10 mins by UV-vis spectra analysis. Type of series: physicochemical. In a few lines:
(§4)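 Compound (50 μM) mixed with CuSO4, FeCl2 or ZnCl2 (50 μM) in deionized water, kept 10 min at room temperature, then UV absorption spectrum recorded from 200 to 600 nm.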

The nature of series [6]: Metal chelating activity assessed as compound-Cu2+ complex formation at 50 uM after 10 mins by UV-vis spectra analysis. Type of series: physicochemical. In a few lines: as §4
A short description of series [7]: Metal chelating activity assessed as compound-Zn2+ complex formation at 50 uM after 10 mins by UV-vis spectra analysis. It is filed as physicochemical. The procedure, abridged:
as §4

The target in series [8] is Amyloid-beta precursor protein (Homo sapiens) (UniProt P05067). As to the kind of experiment: Binding affinity to amyloid beta in human MC65 cells assessed as inhibition of tetracycline deficiency-induced amyloid beta oligomerization after 48 hrs by Western blot analysis. It is filed as cell-based. In a few lines:
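MC65 cells in Opti-MEM (2×10^6 cells/well) treated at 37 °C under +TC or −TC for 48 h, then lysed by sonication in Tricine buffer. Supernatant protein (20.0 μg, Bradford-quantified) run on Tris-Tricine SDS-PAGE and blotted to PVDF. Probed with 6E10 overnight at 4 °C, HRP secondary, chemiluminescence; α-tubulin loading control. Total oligomers quantified, n=6, SEM.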

Series [9] deals with MC65. As to the kind of experiment: Effect on tetracycline deficiency-induced total amyloid beta40 level in human MC65 cells at 0.1 to 1 uM after 48 hrs by ELISA. Type of series: functional, cell-based. The procedure, abridged:
(§5)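 MC65 cells in Opti-MEM (4×10^4 cells/well) treated at 37 °C under +TC or −TC for 48 h. Conditioned medium captured on BNT77-coated plates overnight at 4 °C, detected with HRP-BA27 (Aβ40) or HRP-BC05 (Aβ42) for 1 h at room temperature, TMB 30 min, A450. Values in pM from Aβ standard calibration curves.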
Background: In an ELISA, binding on a coated surface is turned into a signal by an enzyme label.

The subject of series [10] is MC65. As to the kind of experiment: Effect on tetracycline deficiency-induced total amyloid beta42 level in human MC65 cells at 0.1 to 1 uM after 48 hrs by ELISA. Type of series: functional, cell-based. In a few lines:
as §5

The target in series [11] is Amyloid-beta precursor protein (Homo sapiens) (UniProt P05067). As to the kind of experiment: Inhibition of amyloid beta42 (unknown origin) aggregation after 48 hrs by ThT assay. In a few lines: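 Aβ42 (25 μM in PBS pH 7.4, 9 μL) mixed with 1 μL of compound in DMSO (0.01–100 μM solutions), triplicates with solvent control, incubated dark at room temperature 48 h. Then 5 μM ThT in 50 mM glycine pH 8.0 added; fluorescence read at ex 446/em 490 nm, with no-ThT background subtracted.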
Sequence of Amyloid-beta precursor protein (Homo sapiens) (P05067 whole entry): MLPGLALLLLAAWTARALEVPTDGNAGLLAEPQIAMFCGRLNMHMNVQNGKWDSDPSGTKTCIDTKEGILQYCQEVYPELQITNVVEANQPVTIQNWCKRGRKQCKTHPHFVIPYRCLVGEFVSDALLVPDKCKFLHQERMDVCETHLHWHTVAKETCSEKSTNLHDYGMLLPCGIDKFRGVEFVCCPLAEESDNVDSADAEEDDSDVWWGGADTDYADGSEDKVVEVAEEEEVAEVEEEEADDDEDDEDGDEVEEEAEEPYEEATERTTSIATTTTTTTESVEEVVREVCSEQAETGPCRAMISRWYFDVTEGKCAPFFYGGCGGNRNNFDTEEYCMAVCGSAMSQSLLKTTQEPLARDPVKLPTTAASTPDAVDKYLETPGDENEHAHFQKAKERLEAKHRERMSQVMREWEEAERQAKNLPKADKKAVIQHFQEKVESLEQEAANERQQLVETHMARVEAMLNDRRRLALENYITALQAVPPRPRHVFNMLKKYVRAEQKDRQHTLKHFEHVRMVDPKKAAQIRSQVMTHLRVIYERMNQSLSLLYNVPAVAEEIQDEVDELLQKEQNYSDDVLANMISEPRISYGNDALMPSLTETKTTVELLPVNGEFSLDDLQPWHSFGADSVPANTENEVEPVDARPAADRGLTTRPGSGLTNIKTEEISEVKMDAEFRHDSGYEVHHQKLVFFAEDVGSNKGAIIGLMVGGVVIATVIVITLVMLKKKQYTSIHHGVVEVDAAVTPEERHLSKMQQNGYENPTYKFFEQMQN

Series [12] concerns MC65. Nature of the series: Antioxidant activity in human MC65 cells assessed as decrease in tetracycline deficiency-mediated reactive oxygen species formation at 0.3 uM after 48 hrs by DCFH-DA probe-based flow cytometric analysis. Type of series: functional, cell-based. In a few lines:
as §3

Regarding `C[C@@H]1CC[C@@]2(OC1)O[C@H]1C[C@H]3[C@@H]4CC=C5C[C@@H](O)CC[C@]5(C)[C@H]4CC[C@]3(C)[C@H]1[C@@H]2C`, the outcome in the series on MC65 [1] was inactive.

As to `COc1cc(/C=C/C(=O)/C(Cc2cn(CCCCCCCC(=O)NCCOCCOCCOCC(=O)O[C@H]3CC[C@@]4(C)C(=CC[C@H]5[C@@H]6C[C@@H]7O[C@]8(CC[C@@H](C)CO8)[C@@H](C)[C@@H]7[C@@]6(C)CC[C@@H]54)C3)nn2)=C(O)/C=C/c2ccc(O)c(OC)c2)ccc1O`, the Activity entry in [2] is “>=80%”. Moreover, it took 1040 nM to reach a half-maximal effect in series [3] (EC50).

Consider `CC(C)Cc1cn(CCOCCOCCNC(=O)CCC(=O)O[C@H]2CC[C@@]3(C)C(=CC[C@H]4[C@@H]5C[C@@H]6O[C@]7(CC[C@@H](C)CO7)[C@@H](C)[C@@H]6[C@@]5(C)CC[C@@H]43)C2)nn1`, for which, in the series on MC65 [1], the result was inactive.

Regarding `COc1cc(/C=C/C(=O)/C(Cc2cn(CCCCCC(=O)NCCOCCOCCOCC(=O)O[C@H]3CC[C@@]4(C)C(=CC[C@H]5[C@@H]6C[C@@H]7O[C@]8(CC[C@@H](C)CO8)[C@@H](C)[C@@H]7[C@@]6(C)CC[C@@H]54)C3)nn2)=C(O)/C=C/c2ccc(O)c(OC)c2)ccc1O`, the Activity result in series [2] was “>=80%”. In addition, the concentration for a half-maximal effect (EC50) in series [3] came to 381 nM.

On to `COc1cc(/C=C/C(=O)/C(Cc2cn(CCOCCOCCNC(=O)CCC(=O)O[C@H]3CC[C@@]4(C)C(=CC[C@H]5[C@@H]6C[C@@H]7O[C@]8(CC[C@@H](C)CO8)[C@@H](C)[C@@H]7[C@@]6(C)CC[C@@H]54)C3)nn2)=C(O)/C=C/c2ccc(O)c(OC)c2)ccc1O`, for which the Activity entry is listed as “>=80%” in series [2], “Not Active” in series [5], “Not Active” in series [6] and “Not Active” in series [7]. Besides, the EC50 in series [3] is 112 nM. Moreover, the result in the series with MC65 [4] was Active. The inhibition result in series [8] and in series [11] was “Dose-dependent effect” throughout. For the same compound, the outcome with MC65 [9] and in the series on MC65 [10] was inactive.

Regarding `CCCCCC(=O)O[C@H]1CC[C@@]2(C)C(=CC[C@@H]3[C@@H]4C[C@@H]5O[C@]6(CC[C@@H](C)CO6)[C@@H](C)[C@@H]5[C@@]4(C)CC[C@@H]32)C1`, the result in the series on MC65 [1] was inactive.

As to `COc1cc(/C=C/C(=O)CC(=O)/C=C/c2ccc(O)c(OC)c2)ccc1O`, the result in the series on MC65 [1] was inactive.

In turn, `COc1cc(/C=C/C(=O)/C(Cc2cn(CCCCCCCCCC(=O)NCCOCCOCCOCC(=O)O[C@H]3CC[C@@]4(C)C(=CC[C@H]5[C@@H]6C[C@@H]7O[C@]8(CC[C@@H](C)CO8)[C@@H](C)[C@@H]7[C@@]6(C)CC[C@@H]54)C3)nn2)=C(O)/C=C/c2ccc(O)c(OC)c2)ccc1O` registered a half-maximal effective concentration (EC50) in [3] of 309 nM.

For the compound `COc1cc(/C=C/C(=O)/C(Cc2cn(CCCCC(=O)NCCOCCOCCOCC(=O)O[C@H]3CC[C@@]4(C)C(=CC[C@H]5[C@@H]6C[C@@H]7O[C@]8(CC[C@@H](C)CO8)[C@@H](C)[C@@H]7[C@@]6(C)CC[C@@H]54)C3)nn2)=C(O)/C=C/c2ccc(O)c(OC)c2)ccc1O`, the Activity result is “>=80%” in series [2], “Not Active” in [5], “Not Active” in [6] and “Not Active” in [7]. This compound also returned a concentration for a half-maximal effect (EC50) in series [3] of 232 nM. Further, in the series with MC65 [12], the outcome was Active. In addition, the inhibition entry in [8] and in [11] was “Dose-dependent effect” in each case. In addition, the outcome in the series on MC65 [9] and with MC65 [10] was inactive.

For the compound `COC(=O)CCC(=O)NCCOCCOCCn1cc(C/C(C(=O)/C=C/c2ccc(O)c(OC)c2)=C(O)\C=C\c2ccc(O)c(OC)c2)nn1`, the result with MC65 [1] was inactive.

The compound `COc1cc(/C=C/C(=O)/C(Cc2cn(CCCCCCCCCCCC(=O)NCCOCCOCCOCC(=O)O[C@H]3CC[C@@]4(C)C(=CC[C@H]5[C@@H]6C[C@@H]7O[C@]8(CC[C@@H](C)CO8)[C@@H](C)[C@@H]7[C@@]6(C)CC[C@@H]54)C3)nn2)=C(O)/C=C/c2ccc(O)c(OC)c2)ccc1O` gave an EC50 in series [3] of 4620 nM.
